Measured values gathered from unrelated publications.
Lines come from different studies, so protocols differ.
Target: Delta-type opioid receptor (OPRD1, Homo sapiens, UniProt P41143)
Read-out: ligand displacement
Tested at: 10 µM

With `N#Cc1cc(Cn2c(N3CCCC3)nc3ccccc32)ccc1F` the inhibition was -11.4%.
`COc1cc(NC(C)=O)c(Cl)cc1C(=O)Nc1nccs1` has an inhibition of 20.9%.
`CCN(Cc1ccccc1C(F)(F)F)C(=O)C1CCN(S(=O)(=O)c2ccc3[nH]ncc3c2)CC1` gave an inhibition of 6% (radioligand).
With `O=C(c1ccc(Cl)cc1)N(Cc1ccccc1)C1CCCCC1` the inhibition was 33.4%.
For `O=C1N=C(N2CCCCN2)S/C1=C\c1ccc(F)cc1O`, the inhibition was 13% (radioligand).
For `Cc1cc(-c2nc(CN3CCNCC3)no2)cc2c1C(=O)N(Cc1ccc(OC(F)(F)F)cc1)C2`, the inhibition was 45% (radioligand).
For `CCN(CC)c1ccc(C2Nc3ccc(C(=O)c4ccccc4)cc3NC3=C2C(=O)CC(C)(C)C3)cc1` (centres unmarked), the inhibition was 12% (radioligand).
For `CCCNc1nc2ccccc2n1Cc1ccc(Cl)cc1`, the inhibition was -5.69%.
